For data set [1], the target named is Delta-type opioid receptor (Rattus norvegicus, UniProt P33533). As to the kind of experiment: Displacement of [3H]DSLET from rat brain DOR after 2 hrs. The gist of the method: (§1)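 Rat brain membranes were incubated 2 h at 0 °C with 0.72 nM [3H]DAMGO (MOR) or 0.78 nM [3H]DSLET (DOR). IC50 came from log-dose displacement curves.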
Data set [2] deals with Mu-type opioid receptor (Rattus norvegicus, UniProt P33535). Nature of the data set: Displacement of [3H]DAMGO from rat brain MOR after 2 hrs. Put shortly: as §1
Background: Displacement assays read how much labelled ligand stays bound in the presence of the test substance.

The target of data set [3] is T1, Substance-P receptor (Homo sapiens, UniProt P25103). Nature of the data set: Displacement of [3H]SP from human NK1 receptor expressed in CHO cells after 20 mins by liquid scintillation counting analysis. It counts as cell-based. The gist of the method: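 Membranes from hNK1/CHO cells (20 µg) were incubated with 0.4 nM [3H]SP and six test concentrations in duplicate. Buffer was 50 mM Tris pH 7.4 with 5 mM MgCl2, bacitracin, bestatin, captopril and PMSF, for 20 min at 25 °C. Nonspecific binding was defined with 10 µM SP. Samples were filtered on PEI-soaked GF/B, counted by scintillation, three independent experiments. Ki by Cheng-Prusoff from nonlinear-regression IC50.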

For data set [4], the target named is Delta-type opioid receptor (Mus musculus, UniProt P32300). As to the kind of experiment: Activation of DOR in mouse vas deferens. Put shortly: (§2)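 Isolated guinea pig ileum (MOR) and mouse vas deferens (DOR) bioassays. A [Leu5]enkephalin standard dose-response curve was run on each tissue preparation, and test IC50 values were normalized to it. Values are means of 3-4 experiments.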

Data set [5] deals with Mu-type opioid receptor (Cavia porcellus, UniProt P97266). As to the kind of experiment: Activation of MOR in guinea pig ileum. Type of data set: tissue-based. The gist of the method:
as §2

Data set [6] is filed under the species Rattus norvegicus. Nature of the data set: Selectivity ratio of Ki for rat brain DOR to Ki for rat brain MOR.
Data set [7] is filed under the species Rattus norvegicus. As to the kind of experiment: Reduction of hyperalgesia in Wistar rat chronic constriction injury model at 1 nmol, it measured 7 days post CCI challenge by cold plate test. It counts as functional, organism-based. Put shortly:
(§3)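 In catheterized male Wistar rats with sciatic CCI, a single i.t. dose in water for injection was given on day 7. Thermal hyperalgesia was measured 30 min later as latency to hind-paw shake on a 5 °C cold plate. Data are %MPE, 6-12 rats/group, ANOVA with Bonferroni.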

For data set [8], the species on record is Rattus norvegicus. Nature of the data set: Antiallodynic effect in Wistar rat chronic constriction injury model at 0.001 to 1 nmol, it measured 7 days post CCI challenge by Von Frey test. Type of data set: functional, organism-based. Put shortly:
(§4)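 Male Wistar rats (300-350 g) with i.t. catheters (L4-L6) had CCI made by four loose silk ligatures on the right sciatic nerve. On day 7 they received a single i.t. dose in water for injection. Mechanical allodynia was measured 30 min later with an automatic von Frey device (0.5-26 g) on the midplantar hind paw. Data are %MPE, 6-12 rats/group, ANOVA with Bonferroni.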

The species named for data set [9] is Rattus norvegicus. Nature of the data set: Antinociceptive activity in Wistar rat at 0.001 to 0.1 nmol, it after 30 mins by tail flick test. It counts as functional, organism-based. Put shortly:
(§5)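 Naive male Wistar rats (250-300 g) with i.t. catheters received a single i.t. injection in water for injection (5 µl plus 10 µl flush), 7 days after catheter implantation. Tail-flick latency to a light-bulb heat stimulus at two-thirds of tail length was read 30 min post-dose (timepoints up to 180 min), with a 9 s cut-off. Data are %MPE = (TL-BL)/(cut-off-BL)×100, 7-12 rats/group, ANOVA with Bonferroni.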

For data set [10], the species on record is Rattus norvegicus. As to the kind of experiment: Toxicity in Wistar rat chronic constriction injury model at 1 nmol, it measured 7 days post CCI challenge. It counts as organism-based. The note with it: in vivo, icv_or_intrathecal, 168 h.
Data set [11] deals with T1, Substance-P receptor. As to the kind of experiment: Antagonist activity at human NK1 receptor expressed in CHO cells by luminescence assay in presence of SP peptide. Type of data set: cell-based. The note with it: read-out: pA2 (converted).
For data set [12], the species on record is Rattus norvegicus. Nature of the data set: Antiallodynic effect in Wistar rat chronic constriction injury model at 0.35 to 35 nmol, it measured 7 days post CCI challenge by Von Frey test. Type of data set: functional, organism-based. Put shortly:
as §4

Data set [13] has as its system Rattus norvegicus. Nature of the data set: Antiallodynic effect in Wistar rat chronic constriction injury model assessed as cross tolerance developement pretreated with H-Dmt-D-Arg-Aba-beta-Ala-NMe-Bn at 1 nmol, it qd for 6 days administered from 7 days post CCI challenge to day 13 measured 30 mins post morphine challenge by Von Frey test. It counts as functional, organism-based. Put shortly:
(§6)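 CCI Wistar rats were made tolerant by 6 days of once-daily i.t. dosing (morphine 3.5 nmol or hybrid 1 nmol). On day 13 they received a single i.t. challenge (morphine 3.5 nmol or hybrid 1 nmol) against repeated-vehicle controls. Von Frey and cold plate tests were run 30 min later. Data are %MPE, 6-8 rats/group, ANOVA with Bonferroni.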

The test system of data set [14] is Rattus norvegicus. As to the kind of experiment: Antiallodynic effect in Wistar rat chronic constriction injury model assessed as cross tolerance developement pretreated with H-Dmt-D-Arg-Aba-beta-Ala-NMe-Bn at 1 nmol, it qd for 6 days administered from 7 days post CCI challenge to day 13 measured 30 mins post morphine challenge by cold plate test. Type of data set: functional, organism-based. Put shortly: as §6

The subject of data set [15] is Rattus norvegicus. Nature of the data set: Antiallodynic effect in Wistar rat chronic constriction injury model assessed as tolerance to neuropathic pain at 3.5 nmol, it qd for 6 days administered from 7 days post CCI challenge to day 13 by Von Frey test. Type of data set: functional, organism-based. Put shortly: (§7)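 CCI Wistar rats received once-daily i.t. injections (morphine 3.5 nmol, hybrids 1 nmol, in water for injection) from day 7 to day 13 after CCI. Von Frey and 5 °C cold plate tests were run 30 min after each dose. Data are %MPE and AUC, 12-16 rats/group, ANOVA with Bonferroni.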

Data set [16] has as its system Rattus norvegicus. Nature of the data set: Antinociceptive activity in it dosed Wistar rat after 30 mins by tail flick test. Type of data set: functional. The gist of the method: as §5
Background: Thermal pain tests record how soon the animal reacts.

For data set [17], the system named is Rattus norvegicus. As to the kind of experiment: Antiallodynic effect in Wistar rat chronic constriction injury model assessed as cross tolerance developement pretreated with H-Dmt-D-Arg-Aba-Gly-NMe-3',5'-(CF3)2-Bn at 1 nmol, it qd for 6 days administered from 7 days post CCI challenge to day 13 measured 30 mins post morphine challenge by Von frey test. Type of data set: functional, organism-based. The gist of the method: as §6

Data set [18] deals with Rattus norvegicus. As to the kind of experiment: Antiallodynic effect in it dosed Wistar rat measured 7 days post CCI challenge by Von Frey test. It counts as functional. Put shortly: as §4
For data set [19], the system named is Rattus norvegicus. Nature of the data set: Antiallodynic effect in Wistar rat chronic constriction injury model assessed as tolerance to neuropathic pain at 3.5 nmol, it qd for 6 days administered from 7 days post CCI challenge to day 13 by cold plate test. It counts as functional, organism-based. The gist of the method:
as §7

Data set [20] has as its system Rattus norvegicus. As to the kind of experiment: Antiallodynic effect in Wistar rat chronic constriction injury model assessed as cross tolerance developement pretreated with H-Dmt-D-Arg-Aba-Gly-NMe-3',5'-(CF3)2-Bn at 1 nmol, it qd for 6 days administered from 7 days post CCI challenge to day 13 measured 30 mins post morphine challenge by cold plate test. It counts as functional, organism-based. The gist of the method: as §6

The test system of data set [21] is Rattus norvegicus. As to the kind of experiment: Reduction of hyperalgesia in it dosed Wistar rat measured 7 days post CCI challenge by cold plate test. Type of data set: functional. The gist of the method:
as §3

The pKi is −log10 of the Ki, conventionally taken in molar units. A lower pKi goes with a high Ki. What is called pIC50 is the IC50 on a negative log10 scale, so that one unit is a factor of ten. Read a high pIC50 as a small IC50.

pIC50, pKi: −log10 of the molar value. The source made the active and inactive calls.

Sequence of Delta-type opioid receptor (Rattus norvegicus, UniProt P33533) (P33533 whole entry): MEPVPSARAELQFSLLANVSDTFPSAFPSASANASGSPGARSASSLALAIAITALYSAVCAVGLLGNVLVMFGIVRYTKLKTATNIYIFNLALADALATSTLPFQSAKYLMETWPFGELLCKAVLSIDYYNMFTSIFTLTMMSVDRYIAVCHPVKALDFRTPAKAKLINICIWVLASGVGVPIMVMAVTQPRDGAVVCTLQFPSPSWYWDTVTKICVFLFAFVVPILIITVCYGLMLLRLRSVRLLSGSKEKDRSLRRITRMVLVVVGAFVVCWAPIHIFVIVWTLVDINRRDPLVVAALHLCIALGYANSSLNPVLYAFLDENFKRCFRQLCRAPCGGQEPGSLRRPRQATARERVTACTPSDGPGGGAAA
Sequence of Delta-type opioid receptor (Mus musculus, UniProt P32300) (P32300 whole entry): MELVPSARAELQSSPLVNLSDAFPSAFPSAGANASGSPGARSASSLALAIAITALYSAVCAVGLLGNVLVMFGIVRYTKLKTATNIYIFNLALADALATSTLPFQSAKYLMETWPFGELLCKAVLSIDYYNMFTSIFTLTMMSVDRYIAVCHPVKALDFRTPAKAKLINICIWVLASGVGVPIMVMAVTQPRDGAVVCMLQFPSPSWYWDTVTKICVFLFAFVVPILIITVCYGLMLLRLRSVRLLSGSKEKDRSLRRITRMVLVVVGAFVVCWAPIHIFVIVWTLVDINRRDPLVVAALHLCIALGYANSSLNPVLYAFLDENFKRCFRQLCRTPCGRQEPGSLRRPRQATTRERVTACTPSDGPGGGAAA
T1 sequence (P25103 whole entry): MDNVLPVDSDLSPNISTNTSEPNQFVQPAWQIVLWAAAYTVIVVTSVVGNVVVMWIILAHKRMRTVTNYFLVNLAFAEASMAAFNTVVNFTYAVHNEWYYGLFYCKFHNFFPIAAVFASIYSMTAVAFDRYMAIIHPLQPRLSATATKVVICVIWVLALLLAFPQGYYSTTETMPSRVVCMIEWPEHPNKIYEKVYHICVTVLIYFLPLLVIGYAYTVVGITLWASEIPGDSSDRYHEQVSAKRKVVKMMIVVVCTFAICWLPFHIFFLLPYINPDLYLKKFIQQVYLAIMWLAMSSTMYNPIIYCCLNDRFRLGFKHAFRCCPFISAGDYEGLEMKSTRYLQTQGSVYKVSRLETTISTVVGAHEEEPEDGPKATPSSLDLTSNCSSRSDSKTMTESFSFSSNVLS
Sequence of Mu-type opioid receptor (Cavia porcellus, UniProt P97266) (P97266 whole entry): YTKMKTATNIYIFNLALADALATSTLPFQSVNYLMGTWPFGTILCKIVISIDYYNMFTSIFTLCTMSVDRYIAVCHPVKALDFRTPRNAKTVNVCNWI
Sequence of Mu-type opioid receptor (Rattus norvegicus, UniProt P33535) (P33535 whole entry): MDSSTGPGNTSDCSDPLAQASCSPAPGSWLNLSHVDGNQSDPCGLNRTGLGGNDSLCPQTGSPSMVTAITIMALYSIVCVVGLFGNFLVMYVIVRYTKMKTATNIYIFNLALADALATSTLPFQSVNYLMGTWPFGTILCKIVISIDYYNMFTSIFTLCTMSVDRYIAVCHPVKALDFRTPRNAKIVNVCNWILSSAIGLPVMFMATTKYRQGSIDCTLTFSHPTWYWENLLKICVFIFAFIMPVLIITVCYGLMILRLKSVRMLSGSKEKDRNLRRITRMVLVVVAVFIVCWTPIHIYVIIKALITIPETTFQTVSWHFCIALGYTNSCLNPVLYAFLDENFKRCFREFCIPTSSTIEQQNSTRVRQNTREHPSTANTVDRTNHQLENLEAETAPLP

As to `Cc1cc(O)cc(C)c1C[C@H](N)C(=O)N[C@H](CCCNC(=N)N)C(=O)N[C@H]1Cc2ccccc2CN(CC(=O)NCc2ccccc2)C1=O`, the pKi in [1] was 9.21; in data set [2] it was 9.85; in data set [3] it was 5.21. The values for the pIC50 in data set [4] and in [5] were 8.46 and 8.35, respectively. In addition, the Ratio Ki in [6] came out at 4.4.

With `Cc1cc(O)cc(C)c1C[C@H](N)C(=O)N[C@H](CCCNC(=N)N)C(=O)N[C@H]1Cc2ccccc2CN(CC(=O)N(C)Cc2ccccc2)C1=O`, in [6], the Ratio Ki was determined as 24.8.

As to `Cc1cc(O)cc(C)c1C[C@H](N)C(=O)N[C@H](CCCNC(=N)N)C(=O)N[C@H]1Cc2ccccc2CN(CC(N)=O)C1=O`, the outcome in [7], in data set [8] and in data set [9] was Active. Further, the Ratio Ki in [6] is 4.

Regarding `Cc1cc(O)cc(C)c1C[C@H](N)C(=O)N[C@H](CCCN=C(N)N)C(=O)N[C@H]1Cc2ccccc2CN(CC(N)=O)C1=O`, the Activity entry in data set [10] was “Toxic”.

Turning to `Cc1cc(O)cc(C)c1C[C@H](N)C(=O)N[C@H](CCCNC(N)=O)C(=O)N[C@H]1Cc2ccccc2CN(CCC(=O)N(C)Cc2cc(C(F)(F)F)cc(C(F)(F)F)c2)C1=O`, the pKi in data set [1] was 9.26; in data set [2], 9.43; in data set [3], 7.46. Further, the pIC50 is 8.97 in [4] and 8.69 in data set [5]. For the same compound, in [6], the Ratio Ki worked out at 1.5. For the same compound, in [11], the Kb is 537 nM.

Take `CN1CC[C@]23c4c5ccc(O)c4O[C@H]2[C@@H](O)C=C[C@H]3[C@H]1C5` [MORPHINE]: the result in [12], in data set [15], in [7] and in [19] was Active. The outcome in data set [13], in data set [14], in [17] and in data set [20] was inactive. For the same compound, the ED50 in [16] was 0.49 nmol; in [18], 6.25 nmol; in [21], 377 nmol.

As to `Cc1cc(O)cc(C)c1C[C@H](N)C(=O)N[C@H](CCCNC(N)=O)C(=O)N[C@H]1Cc2ccccc2CN(CCC(=O)N(C)Cc2ccccc2)C1=O`, the negative logarithm of the Ki (pKi) in data set [1] is 9.32; in [2], 9.55; in [3], 5.52. The results for the pIC50 in [4] and in data set [5] were 9.48 and 9.02, respectively. Also, the Ratio Ki in data set [6] is 1.7.

Values taken from ChEMBL document CHEMBL3407477, “Synthesis and biological evaluation of compact, conformationally constrained bifunctional opioid agonist - neurokinin-1 antagonist peptidomimetics” (Eur J Med Chem, 2015).
